According to ChEMBL document CHEMBL4229550, “An antimycobacterial pleuromutilin analogue effective against dormant bacilli” (Bioorg Med Chem, 2018):
≈ marks a conversion by molar mass, not a printed value.

How the values were obtained:
[1] = test system: Mycobacterium tuberculosis; assay: Antibacterial activity against non-replicating Mycobacterium tuberculosis H37Rv harboring pFCA-luxAB preincubated for 10 days under anaerobic condition followed by incubation under ambient gaseous condition for 28 hrs by LORA; assay type: functional
In short: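 Mtb H37Rv is electroporated with pFCA-luxAB and diluted in 7H12 broth to A570 0.03–0.05 (3,000–7,000 RLU per 100 µL). Cells are added to two-fold serial dilutions and held anaerobic (O2 <0.16%; 10% H2, 5% CO2, 85% N2) for 10 days. A 28 h recovery in 5% CO2 air follows, then luminescence is read.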

[2] = test system: Mycobacterium tuberculosis; assay: Selectivity ratio of MIC for antibacterial activity against non-replicating Mycobacterium tuberculosis H37Rv harboring pFCA-luxAB to MIC100 for antibacterial activity against replicating Mycobacterium tuberculosis H37Rv; assay type: functional

SMILES	MIC [1] [µg/mL]	selectivity ratio [2]
C=C[C@]1(C)C[C@@H](OC(=O)CSC(C)(C)CNC(=O)[C@H](N)CC(C)C)[C@]2(C)[C@H](C)CC[C@]3(CC[C@@H](O)[C@H]32)[C@@H](C)[C@@H]1O	3.46 (≈ 5.96 µM)	1.13
C=C[C@]1(C)C[C@@H](OC(=O)CSC(C)(C)CNC(=O)[C@H](N)CC(C)C)[C@]2(C)[C@H](C)CC[C@]3(CCC(=O)[C@H]32)[C@@H](C)[C@@H]1O	1.98 (≈ 3.42 µM)	1.27
CC[C@]1(C)C[C@@H](OC(=O)CSC(C)(C)CNC(=O)[C@H](N)CC(C)C)[C@]2(C)[C@H](C)CC[C@]3(CC[C@@H](O)[C@H]32)[C@@H](C)[C@@H]1O	1.2 (≈ 2.06 µM)	1.45
CC[C@]1(C)C[C@@H](OC(=O)CSC(C)(C)CNC(=O)[C@H](N)CC(C)C)[C@]2(C)[C@H](C)CC[C@]3(CCC(=O)[C@H]32)[C@@H](C)[C@@H]1O	1.04 (≈ 1.79 µM)	1.33
CC[C@@H](CO)NCCN[C@@H](CC)CO [ETHAMBUTOL]	> 100	>128
NNC(=O)c1ccncc1 [ISONIAZID]	> 100	>2500
CC(=O)NC[C@H]1CN(c2ccc(N3CCOCC3)c(F)c2)C(=O)O1 [LINEZOLID]	0.63 (≈ 1.87 µM)	1.05
C=C[C@]1(C)C[C@@H](OC(=O)CSC(C)(C)CNC(=O)[C@H](N)C(C)C)[C@]2(C)[C@H](C)CC[C@]3(CCC(=O)[C@H]32)[C@@H](C)[C@@H]1O [VALNEMULIN]	3.56 (≈ 6.3 µM)	1.14
